TRPC4 inh: TRPC4 (mouse) channel inhibition | HEK293 TRPC4beta/mu-opioid, DAMGO-evoked Fluo4 calcium flux; active compounds read low | actives 0.39% (n = 300,000) | B-score at 10 µM | Q9QUQ5;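 active means B-score over 3 SD under the library average, no early fluorescence shift, positive overall ratio signal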
Target sequence (Q9QUQ5 whole entry, looked up): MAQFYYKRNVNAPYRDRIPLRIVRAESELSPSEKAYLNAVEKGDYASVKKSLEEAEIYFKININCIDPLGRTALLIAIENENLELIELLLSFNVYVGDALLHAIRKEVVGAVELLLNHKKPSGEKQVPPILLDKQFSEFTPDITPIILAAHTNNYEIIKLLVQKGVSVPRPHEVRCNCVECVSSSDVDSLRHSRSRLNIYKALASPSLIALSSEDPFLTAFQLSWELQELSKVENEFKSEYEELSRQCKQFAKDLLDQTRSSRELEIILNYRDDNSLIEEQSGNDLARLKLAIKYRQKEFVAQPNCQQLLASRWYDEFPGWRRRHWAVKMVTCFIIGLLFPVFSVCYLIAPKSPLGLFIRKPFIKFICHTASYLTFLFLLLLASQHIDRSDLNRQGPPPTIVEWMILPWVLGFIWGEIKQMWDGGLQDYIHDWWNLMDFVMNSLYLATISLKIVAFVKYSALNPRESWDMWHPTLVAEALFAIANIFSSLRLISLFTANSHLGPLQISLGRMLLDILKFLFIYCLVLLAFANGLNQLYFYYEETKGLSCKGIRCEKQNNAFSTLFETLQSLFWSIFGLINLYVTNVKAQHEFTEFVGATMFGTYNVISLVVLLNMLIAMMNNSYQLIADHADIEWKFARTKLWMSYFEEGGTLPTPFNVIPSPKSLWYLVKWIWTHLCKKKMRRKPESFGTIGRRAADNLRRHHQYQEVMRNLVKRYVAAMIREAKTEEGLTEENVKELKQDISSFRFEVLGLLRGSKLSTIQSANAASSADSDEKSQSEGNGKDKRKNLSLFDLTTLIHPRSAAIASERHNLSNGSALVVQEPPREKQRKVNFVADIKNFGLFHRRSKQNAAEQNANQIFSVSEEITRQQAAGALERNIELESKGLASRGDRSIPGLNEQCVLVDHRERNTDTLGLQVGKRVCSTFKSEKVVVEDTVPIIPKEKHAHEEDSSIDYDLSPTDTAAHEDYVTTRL
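Assay system – HEK293 line stably carrying TRPC4beta and mu-opioid receptor · Doses – single dose · Detection – Fluo4 calcium-dye fluorescence, kinetic read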
TRPC4 PAM: TRPC4 (mouse) allosteric potentiation. Q9QUQ5. HEK293 TRPC4beta/mu-opioid, DAMGO EC20, Fluo-4 Ca2+ flux; active compounds read high. B-score at 10 µM. actives 0.42% (n = 310,000). AID 2227;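 active means B-score of calcium response area above 5 SD of library B-scores, with initial fluorescence ratio within 5 SD of library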;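 further: B-score of integrated fluorescence ratio over time as area under calcium response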
TRPC6 inh: blocks the mouse TRPC6 cation channel. Q61143. HEK293-TRPC6, membrane potential dye, ACh-evoked depolarization; active compounds read low. B-score at 10 µM. actives 1.1% (n = 310,000). AID 2553;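 active means B-score under library mean minus 3 SD, initial fluorescence not abnormally high, positive integrated signal ratio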;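 further: B-score derived from integrated fluorescence ratio over the kinetic read; more negative B-score means stronger inhibition of depolarization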
TRPC6 act: mouse TRPC6 channel activation. actives 0.13% (n = 310,000). AID 2550. B-score at 10 µM. HEK293-TRPC6 membrane potential dye fluorescence; active compounds read high;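 active means B-score of the integrated fluorescence ratio above library mean plus 3 SD, and starting fluorescence ratio within library mean plus 5 SD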;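 further: higher score means more depolarization so channel activation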
TRPC4 agonist: activators of mouse TRPC4 channel; Q9QUQ5; actives 0.49% (n = 310,000); HEK293 TRPC4beta/mu-opioid, Fluo4 calcium fluorescence; active compounds read high; B-score at 10 µM;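 active means B-score above 5 SD of library B-scores, and initial fluorescence ratio not above library mean plus 5 SD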;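 further: positive B-score marks a calcium rise read as TRPC4 activation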
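Test system: HEK293 cells stably co-expressing mouse TRPC4beta and mu-opioid receptor | Schedule: Fluo4 dye loading 45 min at room temperature, 110 s recording | Measured by: Kinetic Fluo4 calcium fluorescence, 5 s baseline at 1 Hz | Evaluation: B score of integrated ratio | Controls: Buffer (low) and maximal DAMGO (high)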
The depositor's hits bear a star; i = inactive. A selection: hits, their analogues and other compounds. The true share with any hit is near 2.3%.

SMILES	TRPC4 inh	TRPC4 PAM	TRPC6 inh	TRPC6 act	TRPC4 agonist
OCC1(CCc2ccccc2)CCN(Cc2ccccc2Cl)CC1	i	i	i	i	69*
O=C(NC(=S)Nc1ccc2[nH]c(=O)[nH]c2c1)c1ccccc1[N+](=O)[O-]	i	i	i	i	i
Clc1ccc(SCCCCn2ccnc2)cc1	i	i	i	i	75*
COc1ccccc1N1CCN(Cc2cc(=O)c(OCC(=O)NC3CCCC3)co2)CC1	i	108*	i	i	i
CN(CCOc1ccc(Cl)cc1)CC(O)c1ccccc1 (configuration not stated)	i	i	i	i	126*
O=C(C1COc2ccccc2O1)N1CCN(c2nc3ccccc3s2)CC1 (configuration not stated)	i	i	i	i	i
CN(C)CCNC(=O)c1scc2c1CCCC2	i	i	i	i	142*
C=CCNC(=S)N/N=C/c1ccc(C(C)(C)C)cc1	-6*	i	i	i	i
Cc1ccc(NC(=O)N2CCCC2C(=O)NCCc2ccccc2)cc1 (configuration not stated)	-6*	i	i	i	i
CCC1=C(c2cc(OC)c(OC)c(OC)c2)C2(CCCC2)C(=O)O1	i	i	i	i	i
CCCn1c(=O)c2sccc2n2c(CCCC(=O)NC3CCN(Cc4ccccc4)CC3)nnc12	i	16*	i	i	i
COc1ccc(N(CC(=O)Nc2cc(OC)c(OC)cc2C(=O)O)S(=O)(=O)c2c(C)noc2C)cc1	i	i	i	i	i
CN(C)CCOC(=O)C12CC3(C)CC(C)(CC(C)(C3)C1)C2	i	i	i	i	46*
c1ccc(C2c3[nH]c4ccccc4c3CCN2Cc2cccn2-c2ccccn2)nc1 (configuration not stated)	i	i	i	i	i
Cc1cc(C[n+]2cc(Cl)ccc2N)c2ncccc2c1	i	i	i	i	i
Cc1ccc(N2C(=O)N(CC(=O)Nc3cc(F)ccc3C)C(=O)C2C)cc1 (configuration not stated)	i	i	i	i	i
Cc1ccc2nc(-c3cccc(S(=O)(=O)N4CC(C)OC(C)C4)c3)cn2c1 (configuration not stated)	i	i	i	i	i
Cc1cc(C)c(C)c(OCCCN(C)C)c1	i	13*	i	i	126*
CC(C)=Cc1oc2ccc([N+](=O)[O-])cc2c1N1CCOCC1	i	i	i	i	i
CCN1CCN(c2cc(N3CCN(C(=O)c4ccco4)CC3)c3c4c(onc24)-c2ccccc2C3=O)CC1	i	i	-5.9*	i	i
CC(C)(C)c1ccccc1OCCCCCn1ccnc1	i	42*	i	i	i
Cc1cc(-c2ccc(C)c(S(=O)(=O)NCC3CCN(Cc4cccc(F)c4)CC3)c2)on1	i	i	i	i	i
Fc1ccc(-n2nnc(-c3ncc[nH]3)n2)cc1	i	i	i	i	i
CC1(c2nnc(-c3ccc(F)cc3)o2)CC(c2ccncc2)=NO1 (configuration not stated)	i	i	i	i	i
Cc1n[nH]c(C)c1CCCCOc1ccccc1F	-6*	i	i	i	i
SMILES	TRPC4 inh	TRPC4 PAM	TRPC6 inh	TRPC6 act	TRPC4 agonist
CC(=O)n1c2c(c3ccccc31)OC(N)=C(C#N)C2c1ccc(C(C)C)cc1 (configuration not stated)	i	12*	i	i	i
CS(=O)(=O)N(CC(=O)N1CCc2ccccc2C1)c1ccccc1Br	i	i	i	i	i
COc1ccc(C(=O)NC(=S)NNC(=O)c2ccc(C)cc2)cc1	i	i	i	i	189*
Cc1c(OCC(=O)NC2CCN(Cc3ccccc3)CC2)ccc2c3c(c(=O)oc12)CCC3	i	11*	i	i	i
CCCCN(CC)CCNC(=O)C1CCN(S(=O)(=O)c2cccc3nsnc23)CC1	i	i	i	i	i
Clc1ccc(OCCn2ccnc2)cc1Cl	i	14*	i	i	57*
COc1cc2ccccc2cc1C(=O)N(CCN(C)C)c1nc2c(OC)ccc(OC)c2s1	i	i	i	i	i
CCC(C)(C)c1ccc(OCCCC[n+]2cccc(C)c2C)c(C(C)(C)CC)c1	i	i	-5.3*	i	i
COc1cc(/C=C2\SC(=S)N(NS(=O)(=O)c3ccc(C)cc3)C2=O)cc(OC)c1OC	-6*	i	i	i	i
CCCOc1ccc(CSC2=NCCN2)cc1[N+](=O)[O-]	i	12*	i	i	i
Nc1cc(OC(=O)c2ccc(F)cc2)nn1S(=O)(=O)c1ccccc1	i	i	i	i	i
Cc1[nH]n2c(=O)c3c(nc2c1-c1ccccc1)CCC3	-6*	i	i	i	i
CC(C)OCCCn1c(=N)c(C(N)=S)cc2c(=O)n3ccccc3nc21	i	i	-7.6*	i	i
N#C/C(=C\c1c(N2CCN(c3ccccc3)CC2)nc2ccccn2c1=O)S(=O)(=O)c1ccccc1	i	i	i	i	i
CCc1ccc2c(c1)C(=O)C[C@]1(CCC[C@H](C)C1)O2	i	i	i	i	i
CC(C)C1NC(C(=O)O)Cc2c1[nH]c1ccccc21 (configuration not stated)	-7*	i	i	i	i
Cc1ccc(NS(=O)(=O)c2ccc(NC(=O)c3cccs3)cc2)cc1	i	i	i	i	i
Cc1ccccc1-c1noc(CCC(=O)NCc2ccco2)n1	i	i	i	i	i
CN(C)CCCNc1ncnc2c1cnn2-c1ccccc1	i	25*	i	i	i
CC(=O)OC(C#CCN1CCOCC1)c1ccccc1 (configuration not stated)	i	i	i	i	i
OCc1nc2ccccc2n1CCOc1ccccc1	-6*	i	i	i	i
Cc1csc(NC(=O)CSc2nc(=O)n(CCN(C)C)c3c2CCCC3)n1	i	i	i	i	i
